According to ChEMBL document CHEMBL5126644, “Synthesis and Structural Characterization of Novel Trihalo-sulfone Inhibitors of WNK1” (ACS Med Chem Lett, 2022):
Active and inactive are the calls of the source. The rule behind the calls is not given here.

Key:
[1] = target: T1, Serine/threonine-protein kinase WNK1 (Homo sapiens, UniProt Q9H4A3); assay: Inhibition of TEV cleavage site-fused His6-tagged WNK1 (194 to 483 residues) (unknown origin) expressed in Rosetta (DE3) cells using GST-OSR1(314 to 344) peptide as substrate incubated for 2 hrs by kinase-glo luminescence assay
Target sequence in this assay (Q9H4A3 whole entry, the tested form may be a part): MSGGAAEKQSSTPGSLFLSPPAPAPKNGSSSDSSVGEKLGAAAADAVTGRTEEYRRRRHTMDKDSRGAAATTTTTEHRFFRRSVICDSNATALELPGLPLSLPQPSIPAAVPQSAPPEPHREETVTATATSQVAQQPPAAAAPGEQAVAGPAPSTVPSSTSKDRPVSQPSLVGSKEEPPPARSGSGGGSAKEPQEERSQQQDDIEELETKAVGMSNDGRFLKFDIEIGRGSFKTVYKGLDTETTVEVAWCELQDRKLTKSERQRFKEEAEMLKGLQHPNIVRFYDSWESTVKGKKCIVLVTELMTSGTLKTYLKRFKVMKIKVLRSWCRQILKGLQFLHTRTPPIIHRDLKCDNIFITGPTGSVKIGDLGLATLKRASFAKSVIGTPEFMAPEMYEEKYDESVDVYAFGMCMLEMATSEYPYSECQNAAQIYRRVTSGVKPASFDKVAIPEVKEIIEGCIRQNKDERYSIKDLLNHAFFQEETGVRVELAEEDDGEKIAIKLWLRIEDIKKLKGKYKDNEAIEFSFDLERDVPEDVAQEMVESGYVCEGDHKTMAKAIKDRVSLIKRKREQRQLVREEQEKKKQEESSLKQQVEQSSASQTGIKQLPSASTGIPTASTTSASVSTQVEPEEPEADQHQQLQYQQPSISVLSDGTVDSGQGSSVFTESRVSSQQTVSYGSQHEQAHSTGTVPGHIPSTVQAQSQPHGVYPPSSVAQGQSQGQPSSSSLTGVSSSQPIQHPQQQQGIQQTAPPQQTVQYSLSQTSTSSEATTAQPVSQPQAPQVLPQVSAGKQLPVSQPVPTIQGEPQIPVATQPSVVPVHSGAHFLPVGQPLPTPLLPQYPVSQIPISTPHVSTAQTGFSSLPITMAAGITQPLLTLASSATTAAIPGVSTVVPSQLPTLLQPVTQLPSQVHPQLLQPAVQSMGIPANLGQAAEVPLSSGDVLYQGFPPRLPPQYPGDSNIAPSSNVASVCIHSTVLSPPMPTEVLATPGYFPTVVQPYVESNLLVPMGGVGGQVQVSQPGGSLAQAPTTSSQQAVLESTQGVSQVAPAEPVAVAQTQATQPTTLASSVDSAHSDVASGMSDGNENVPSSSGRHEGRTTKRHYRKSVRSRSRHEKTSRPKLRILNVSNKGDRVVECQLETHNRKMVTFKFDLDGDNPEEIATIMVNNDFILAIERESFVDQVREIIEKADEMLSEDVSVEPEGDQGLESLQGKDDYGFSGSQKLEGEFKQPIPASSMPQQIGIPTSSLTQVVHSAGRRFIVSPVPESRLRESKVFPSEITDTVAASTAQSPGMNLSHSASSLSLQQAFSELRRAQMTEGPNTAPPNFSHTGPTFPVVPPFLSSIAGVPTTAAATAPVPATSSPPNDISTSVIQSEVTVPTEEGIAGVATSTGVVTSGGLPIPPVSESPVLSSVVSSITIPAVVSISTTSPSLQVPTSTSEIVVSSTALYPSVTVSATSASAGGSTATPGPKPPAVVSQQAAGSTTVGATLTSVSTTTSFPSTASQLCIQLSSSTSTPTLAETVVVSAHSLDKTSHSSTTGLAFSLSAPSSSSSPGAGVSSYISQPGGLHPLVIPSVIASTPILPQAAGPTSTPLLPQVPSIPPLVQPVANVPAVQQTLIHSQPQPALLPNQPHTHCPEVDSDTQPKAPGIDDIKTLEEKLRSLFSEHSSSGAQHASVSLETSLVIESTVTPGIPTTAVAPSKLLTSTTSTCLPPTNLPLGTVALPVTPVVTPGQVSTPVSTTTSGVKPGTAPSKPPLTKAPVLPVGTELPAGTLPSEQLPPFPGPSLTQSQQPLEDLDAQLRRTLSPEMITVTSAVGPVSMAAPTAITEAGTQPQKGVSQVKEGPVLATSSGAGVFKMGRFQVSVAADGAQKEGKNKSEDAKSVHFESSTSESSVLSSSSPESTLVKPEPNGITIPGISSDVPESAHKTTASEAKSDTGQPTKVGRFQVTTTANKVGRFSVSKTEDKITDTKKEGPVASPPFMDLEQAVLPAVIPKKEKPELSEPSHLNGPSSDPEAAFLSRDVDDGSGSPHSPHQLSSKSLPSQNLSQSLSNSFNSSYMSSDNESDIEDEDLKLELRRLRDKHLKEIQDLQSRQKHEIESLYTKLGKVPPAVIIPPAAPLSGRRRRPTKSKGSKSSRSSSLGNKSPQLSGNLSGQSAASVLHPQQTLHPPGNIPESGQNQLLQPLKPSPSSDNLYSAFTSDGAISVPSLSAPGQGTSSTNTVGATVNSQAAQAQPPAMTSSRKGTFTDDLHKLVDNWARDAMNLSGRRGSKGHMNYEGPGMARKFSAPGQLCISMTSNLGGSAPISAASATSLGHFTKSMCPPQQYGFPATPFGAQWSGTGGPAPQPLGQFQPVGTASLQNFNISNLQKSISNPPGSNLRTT

[2] = target: Mitogen-activated protein kinase 9 (Homo sapiens) (UniProt P45984); assay: Inhibition of JNK2 (unknown origin) at 10 uM
[3] = target: T1, Serine/threonine-protein kinase WNK1; assay: Inhibition of WNK1 (unknown origin) at 10 uM relative to control
Target sequence in this assay (Q9H4A3 whole entry, looked up, the tested form may be a part): as the sequence (Q9H4A3 whole entry, the tested form may be a part) above

[4] = target: Mitogen-activated protein kinase 10 (Homo sapiens) (UniProt P53779); assay: Inhibition of JNK3 (unknown origin) at 10 uM
[5] = target: Serine/threonine-protein kinase WNK2 (Homo sapiens) (UniProt Q9Y3S1); assay: Inhibition of WNK2 (unknown origin) at 10 uM relative to control
[6] = target: T1, Serine/threonine-protein kinase WNK1; assay: Inhibition of TEV cleavage site-fused His6-tagged WNK1 (194 to 483 residues) (unknown origin) expressed in Rosetta (DE3) cells using GST-OSR1(314 to 344) peptide as substrate measured after 30 mins by [gamma-32P]-ATP based liquid scintillation counting analysis; format: biochemical
Procedure, shortened: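 Radiometric kinase assay using [γ-32P]ATP at low enzyme concentration. It was chosen over the luminescence format for more precise IC50 determination.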
Target sequence in this assay (Q9H4A3 whole entry, the tested form may be a part): as above

[7] = target: Serine/threonine-protein kinase WNK3 (Homo sapiens) (UniProt Q9BYP7); assay: Inhibition of WNK3 (unknown origin) at 10 uM relative to control
Homo sapiens = species on record: Homo sapiens; assay: Selectivity ratio of IC50 for WNK3 (118 to 409 residues) (unknown origin) expressed in Escherichia coli BL21 DE3 to IC50 for TEV cleavage site-fused His6-tagged WNK1 (194 to 483 residues) (unknown origin) expressed in Rosetta (DE3) cells
MDA-MB-231 = assay: Cytotoxicity against human MDA-MB-231 cells assessed as cell viability up to 12 uM measured after 24 hrs; format: toxicity, cell-based; conditions: mda-mb-231, 24 h
[8] = target: T1, Serine/threonine-protein kinase WNK1; assay: Inhibition of WNK1 in human MDA-MB-231 cells assessed as reduction in OSR1 phosphorylation measured after 24 hrs by Western blot analysis; format: cell-based
Procedure, shortened: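 Endogenous OSR1 phosphorylation was measured in MDA-MB-231 breast cancer cells. Experiments were run in triplicate, and an IC50 was derived from the phosphorylation read-out.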
Target sequence in this assay (Q9H4A3 whole entry, the tested form may be a part): as above

Serine/threonine-protein kinase WNK2 (Homo sapiens), sequence (Q9Y3S1 whole entry, the tested form may be a part): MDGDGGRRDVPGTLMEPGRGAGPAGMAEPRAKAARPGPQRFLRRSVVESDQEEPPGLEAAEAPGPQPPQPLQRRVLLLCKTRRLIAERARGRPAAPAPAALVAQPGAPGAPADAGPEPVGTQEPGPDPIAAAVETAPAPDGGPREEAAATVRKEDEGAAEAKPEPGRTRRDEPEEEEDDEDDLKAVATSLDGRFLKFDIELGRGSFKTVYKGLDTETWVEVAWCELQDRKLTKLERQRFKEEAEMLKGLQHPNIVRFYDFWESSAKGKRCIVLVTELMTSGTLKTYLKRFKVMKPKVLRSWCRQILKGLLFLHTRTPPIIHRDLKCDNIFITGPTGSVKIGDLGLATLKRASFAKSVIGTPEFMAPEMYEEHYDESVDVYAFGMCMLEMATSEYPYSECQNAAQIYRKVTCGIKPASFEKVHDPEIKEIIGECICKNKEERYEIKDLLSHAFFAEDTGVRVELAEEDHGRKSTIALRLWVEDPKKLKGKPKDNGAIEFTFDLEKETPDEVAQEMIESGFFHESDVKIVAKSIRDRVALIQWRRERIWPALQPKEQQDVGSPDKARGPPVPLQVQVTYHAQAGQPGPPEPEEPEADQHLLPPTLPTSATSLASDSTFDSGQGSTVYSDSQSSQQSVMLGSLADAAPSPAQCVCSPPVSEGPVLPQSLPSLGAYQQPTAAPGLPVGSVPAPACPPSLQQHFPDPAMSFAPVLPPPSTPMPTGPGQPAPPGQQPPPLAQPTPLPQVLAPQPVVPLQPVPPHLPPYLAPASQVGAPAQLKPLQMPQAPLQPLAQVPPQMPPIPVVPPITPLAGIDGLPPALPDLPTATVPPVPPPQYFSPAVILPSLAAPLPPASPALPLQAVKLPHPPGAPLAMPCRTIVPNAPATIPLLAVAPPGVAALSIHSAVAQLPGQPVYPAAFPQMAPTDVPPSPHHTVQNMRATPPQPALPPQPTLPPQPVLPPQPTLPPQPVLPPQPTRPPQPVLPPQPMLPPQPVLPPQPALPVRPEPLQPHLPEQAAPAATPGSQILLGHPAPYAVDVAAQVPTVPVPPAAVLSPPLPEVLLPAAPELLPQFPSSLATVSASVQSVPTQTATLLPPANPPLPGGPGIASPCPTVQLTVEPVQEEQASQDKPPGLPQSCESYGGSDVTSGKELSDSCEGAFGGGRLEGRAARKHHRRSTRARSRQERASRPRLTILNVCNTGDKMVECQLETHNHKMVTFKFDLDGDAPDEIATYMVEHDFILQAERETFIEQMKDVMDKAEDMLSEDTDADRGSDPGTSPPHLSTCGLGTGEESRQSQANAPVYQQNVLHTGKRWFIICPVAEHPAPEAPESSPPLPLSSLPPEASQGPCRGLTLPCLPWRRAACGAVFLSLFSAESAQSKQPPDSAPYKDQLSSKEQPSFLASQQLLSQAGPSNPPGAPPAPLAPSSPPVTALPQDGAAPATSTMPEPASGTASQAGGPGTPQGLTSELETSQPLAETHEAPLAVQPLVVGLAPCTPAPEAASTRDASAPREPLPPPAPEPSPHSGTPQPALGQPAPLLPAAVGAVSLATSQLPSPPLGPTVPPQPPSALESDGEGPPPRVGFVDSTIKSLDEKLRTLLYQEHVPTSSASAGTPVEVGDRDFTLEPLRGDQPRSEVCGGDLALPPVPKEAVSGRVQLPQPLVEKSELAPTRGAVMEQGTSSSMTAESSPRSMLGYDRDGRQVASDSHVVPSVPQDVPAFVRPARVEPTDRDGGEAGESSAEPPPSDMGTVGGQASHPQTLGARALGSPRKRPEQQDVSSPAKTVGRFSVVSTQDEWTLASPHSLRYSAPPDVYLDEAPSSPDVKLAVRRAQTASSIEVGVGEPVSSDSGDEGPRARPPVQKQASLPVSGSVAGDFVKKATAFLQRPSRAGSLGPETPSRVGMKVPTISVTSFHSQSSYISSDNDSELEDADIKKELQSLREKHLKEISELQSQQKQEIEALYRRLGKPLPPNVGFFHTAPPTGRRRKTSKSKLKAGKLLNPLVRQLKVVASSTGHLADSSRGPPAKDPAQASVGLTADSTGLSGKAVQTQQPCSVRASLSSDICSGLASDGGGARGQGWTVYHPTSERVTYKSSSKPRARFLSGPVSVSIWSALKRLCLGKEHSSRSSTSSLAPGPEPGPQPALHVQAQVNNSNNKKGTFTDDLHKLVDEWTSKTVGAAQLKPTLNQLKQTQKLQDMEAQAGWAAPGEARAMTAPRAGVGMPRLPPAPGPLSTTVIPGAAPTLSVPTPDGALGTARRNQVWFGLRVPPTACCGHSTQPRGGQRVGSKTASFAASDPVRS

O=[N+]([O-])c1cc(S(=O)(=O)C(Cl)Cl)ccc1NC1CCCCC1
IC50 [1]: > 1000 µM

O=[N+]([O-])c1cc(S(=O)(=O)C(Cl)(Cl)Br)ccc1NCCCc1ccccc1
inhibition [2]: Active | inhibition [3]: 20% | IC50 [1]: 79 µM | inhibition [4]: Active | inhibition [5]: 20% | IC50 [6]: 6 µM

CS(=O)(=O)c1ccc(NC2CCCCC2)c([N+](=O)[O-])c1
IC50 [1]: > 1000 µM

O=[N+]([O-])c1cc(S(=O)(=O)C(Cl)(Cl)Br)ccc1NC1CCCCC1
inhibition [7]: 20% | Ratio IC50 (Homo sapiens): 10 | Activity (MDA-MB-231): Non-Toxic | IC50 [8]: 4.3 µM | inhibition [3]: 20% | IC50 [1]: 4 µM | IC50 [6]: 1.6 µM

O=[N+]([O-])c1cc(S(=O)(=O)C(F)(F)F)ccc1NC1CCCCC1
IC50 [1]: > 1000 µM | IC50 [6]: > 1000 µM

CCS(=O)(=O)c1ccc(NC2CCCCC2)c([N+](=O)[O-])c1
IC50 [1]: > 1000 µM

O=S(=O)(c1ccc(NC2CCCCC2)cc1)C(Cl)(Cl)Br
IC50 [1]: > 1000 µM

CN1CCN(c2ccc(S(=O)(=O)C(Cl)(Cl)Br)cc2[N+](=O)[O-])CC1
IC50 [1]: > 1000 µM

O=[N+]([O-])c1cc(S(=O)(=O)C(Cl)(Cl)Br)ccc1Nc1ccccc1
IC50 [1]: 76 µM | IC50 [6]: 7.2 µM

O=[N+]([O-])c1cc(S(=O)(=O)C(Cl)(Cl)Cl)ccc1NC1CCCCC1
IC50 [1]: > 1000 µM

O=[N+]([O-])c1ccccc1NC1CCCCC1
IC50 [1]: > 1000 µM

O=[N+]([O-])c1cc(S(=O)(=O)C(Cl)(Cl)Br)ccc1NCc1ccco1
IC50 [1]: 15 µM | IC50 [6]: 5 µM

O=[N+]([O-])c1cc(S(=O)(=O)C(Cl)(Cl)Br)ccc1NC1CCCC1
IC50 [1]: 93 µM | IC50 [6]: 6.5 µM
